# Assay outcomes from PubChem.
# Shown are actives, neighbours in structure and some others; about 1.9% of the full set was active somewhere.
# ADAM17 inh: ADAM17 inhibitors, primary screen, biochemical, QFRET. Disintegrin and metalloproteinase domain-containing protein 17 (Homo sapiens), P78536. recombinant ADAM17, EDANS/DABCYL FRET peptide cleavage. inhibition, % at 6.95 µM. 370,000 tested, 0.83% active. AID 720648, 2013;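 active means inhibition above the mean of compounds lying between control limits plus 3 SD, set per campaign, cut at about 8.5% in these data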;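 further: 0% = DMSO-only wells as the low control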
# FAS TE block: FAS thioesterase domain inhibitors, primary screen, biochemical, fluorescence intensity, uHTS. 360,000 tested, 0.67% active. inhibition, % at 15 µM. AID 602261, 2012. recombinant FAS-TE, OMFH fluorogenic substrate, fluorescence endpoint;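 active means compounds whose normalised, plate-corrected inhibition of enzyme fluorescence in the single-dose primary screen is 50% or more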;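 further: 0% = DMSO with enzyme and 100% = substrate without enzyme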
# SENP1 inh: human SENP1 catalytic domain inhibitors, primary screen, biochemical, FRET, uHTS; recombinant SENP1 catalytic domain, CyPet-SUMO1-YPet FRET cleavage; Sentrin-specific protease 1 (Homo sapiens), Q9P0U3; 360,000 tested, 0.21% active; inhibition, % at 10 µM;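 active means inhibition at least 30% at 10 µM, raw YFP signal under a set limit, fluorescence ratio 0.5 to 1.5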;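 further: 0% = enzyme with DMSO and 100% = no enzyme wells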
# Target sequence (Q9P0U3 419-644 limits assumed): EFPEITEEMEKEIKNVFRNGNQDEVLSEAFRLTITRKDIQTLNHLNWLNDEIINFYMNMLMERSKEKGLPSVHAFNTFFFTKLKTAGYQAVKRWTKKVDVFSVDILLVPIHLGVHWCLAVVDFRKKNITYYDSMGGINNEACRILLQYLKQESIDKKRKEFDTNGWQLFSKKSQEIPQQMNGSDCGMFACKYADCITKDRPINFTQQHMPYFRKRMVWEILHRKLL
#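 Test system: hSENP1 catalytic domain, recombinant; Amount: 20 pM final SENP1 enzyme; Medium: Tris pH 8 buffer plus EDTA, NaCl, BME, BSA, NP40, catalase; Schedule: 50 min enzyme reaction, room temperature, light-protected; Technique: FRET fluorescence in CFP and YFP emission channels; Controls: no-enzyme wells low, DMSO-plus-enzyme wells high control.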
# ADAM10 inh: human ADAM10 inhibitors, primary screen, biochemical, QFRET, HTS; AID 720582, 2013; recombinant ADAM10, EDANS/DABCYL FRET peptide cleavage, 3 h; 370,000 tested, 0.62% active; inhibition, % at 7 µM; Disintegrin and metalloproteinase domain-containing protein 10 (Homo sapiens), O14672;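 active means inhibition above a per-campaign cutoff equal to the mean of compounds falling between control-based bounds plus 3 SD, cut at about 20% in these data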;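 further: 0% = DMSO wells while the 100% control is not disclosed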
# Numbers without * were called inactive; x = not tested or not shown.
SMILES,ADAM17 inh,FAS TE block,SENP1 inh,ADAM10 inh
Cc1cc(C)nc(Nc2nc3ccccc3s2)n1,-5.0,-4.0,0.1,3.6
COc1ccc(C(=O)Nn2c(SCc3ccc([N+](=O)[O-])cc3)nc3ccccc3c2=O)cc1,3.3,52.2*,2.9,10.6
O=[N+]([O-])c1ccc(N=Nc2c(O)[nH]c3ccc(F)cc23)cc1,-1.2,2.4,49.5*,-3.0
CC(C)(C)c1csc(NC(=O)C2COc3ccccc3O2)n1 (configuration not stated),2.3,20.1,0.9,-0.2
COc1ccccc1N1CCN(C2=Nc3cccc4cccc2c34)CC1,-6.8,2.6,94.6*,-8.2
Cc1c(NC(=O)C2CCCN(S(=O)(=O)c3cccc4ccccc34)C2)c(=O)n(-c2ccccc2)n1C (configuration not stated),1.4,x,x,1.2
CCOC(=O)[C@H]1[C@H]2COc3ccccc3[C@@H]2N2C(=O)CN(Cc3ccc(C)cc3)C(=O)[C@@]12C,5.0,-35.0,33.8*,8.9
c1ccc2c(CN3CCCCC3)csc2c1,-1.4,-8.4,1.1,-0.8
N=c1c2c(ccn1Cc1ccccc1)Oc1ccc3ccccc3c1C2c1ccccc1 (configuration not stated),7.4,x,x,17.9
C[C@H]1CN([C@@H](C)CO)C(=O)c2cccc(NC(=O)Nc3ccc(C(F)(F)F)cc3)c2O[C@@H]1CN(C)Cc1ccc(Cl)c(Cl)c1,6.1,77.2*,2.1,9.9
COc1ccc(NS(=O)(=O)c2cccc(C(=O)NNC(=O)c3ccc(NC(C)=O)cc3)c2)cc1,-0.9,-6.0,-0.6,-2.1
COC(=O)/C(C#N)=C/c1ccc(-c2ccc(S(N)(=O)=O)cc2)o1,-13.4,-3.7,-79.7,-38.8
C[C@@]12C(=O)N(c3cccc(F)c3)C(=O)N1[C@H](c1ccc(Cl)cc1)[C@@H]1C(=O)N(C3CCCCC3)C(=O)[C@@H]12,1.4,38.8,1.9,7.2
COc1ccc(NC(=O)OCCN2CCCC23CCC(c2ccccc2)CC3)cc1 (configuration not stated),0.2,x,x,6.2
O=[N+]([O-])c1cc2oc3c(c2c(C=NCc2ccccc2)c1O)CCCC3,-3.7,1.3,46.0*,-7.6
COC(=O)C1(Cc2ccccc2)NC(c2ccc(F)cc2)C2C(=O)N(C)C(=O)C21 (configuration not stated),2.2,0.6,2.4,-10.7
CN1CCN(/N=C/c2ccc(-c3ccc([N+](=O)[O-])cc3Cl)o2)CC1,0.7,13.3,79.4*,8.9
CCOC(=O)Cn1cc(CN2C(C(=O)OC)CN(C3CC3)CCS2(=O)=O)nn1 (configuration not stated),-1.6,x,x,-0.2
Cc1ccc(S(=O)(=O)NCCC2=CCCCC2)cc1C(N)=O,-1.3,-1.3,-1.9,-6.0
C#CCCCN([C@H](C(=O)OC)C(C)C)S(=O)(=O)c1ccccc1Br,7.8,x,x,5.4
CC(C)CN=Cc1c(O)c([N+](=O)[O-])cc2oc3c(c12)CCCC3,4.0,19.8,32.0*,-1.3
CC(C)(C)c1cc[n+](-c2[nH]c(=O)sc2/C=N/NC([S-])=Nc2ccccc2)cc1,-1.3,-7.0,45.5*,-15.1
Cc1ccccc1CS(=O)(=O)Cc1ccc(C(=O)Nc2cccc(Cl)c2F)o1,4.4,x,x,5.2
Cc1cccc(/N=C/c2c(O)ccc3oc4c(c23)CCCC4)n1,x,1.2,4.1,x
Cc1ccc(NS(=O)(=O)c2cc(NC(=O)c3ccc4c(c3)NC(=O)CS4)ccc2C)c(C)c1,10.2*,36.6,1.3,25.8*
SMILES,ADAM17 inh,FAS TE block,SENP1 inh,ADAM10 inh
CC(=O)CC[C@H]1CC[C@]2(CCCN(C(=O)c3ccccc3)C2)O1,1.5,x,x,2.0
O=C1[C@H]2[C@@H](c3ccc(Cl)cc3)N3C(=O)N(c4cccc(Br)c4)C(=O)[C@@]3(Cc3ccc(Cl)cc3)[C@H]2C(=O)N1C1CCCCC1,-0.9,91.1*,1.6,7.7
Cc1nn(C)cc1/C=N/NC(=S)Nc1ccc(Cl)cc1Cl,2.9,-1.6,1.1,9.7
CCN(CC)C(=O)CC[C@H]1CC[C@]2(CCCN(CC3CC3)C2)O1,3.6,x,x,-0.1
CC(=O)N=c1c(C#N)cc2c(=O)n3ccccc3nc2n1Cc1ccccc1,-68.7,54.1*,-24.1,-195.0
Cc1ccc2c(c1)N(C(=O)CSc1nncn1C)C(C)(C)c1ssc(=S)c1-2,8.8*,-0.5,6.2,15.0
CC(C)C[C@@]12C(=O)N(c3cccc(F)c3)C(=O)N1[C@H](c1ccc(F)cc1)[C@@H]1C(=O)N(C3CCCCC3)C(=O)[C@@H]12,-0.1,82.5*,1.4,6.2
C[C@@H]1CN([C@H](C)CO)C(=O)c2cc(NC(=O)Nc3ccc(C(F)(F)F)cc3)ccc2O[C@H]1CN(C)S(=O)(=O)c1ccc(Cl)cc1,7.7,36.1,1.0,25.3*
O=C1[C@H]2[C@@H](c3ccc(F)cc3)N3C(=O)N(c4cccc(Cl)c4)C(=O)[C@@]3(Cc3ccccc3)[C@H]2C(=O)N1C1CCCCC1,-3.0,72.1*,1.4,1.3
CC(=O)c1cccc(-c2ccnc3c2CC(C(=O)Nc2cccnc2)O3)c1 (configuration not stated),3.6,-1.2,-3.2,-0.5
O=S1(=O)c2ccc(N3CCC[C@H]3CO)cc2O[C@@H]2CCN1C2,-4.0,x,x,-3.3
C[C@H](CO)N1C[C@H](C)[C@@H](CN(C)C(=O)Nc2ccc3c(c2)OCO3)Oc2c(NC(=O)Nc3ccc(C(F)(F)F)cc3)cccc2C1=O,9.4*,75.6*,3.4,11.2
Fc1ccc2c(c1)C(c1ccc(N3CCOCC3)cc1)=NNC(c1cccs1)=N2,x,15.9,42.3*,x
CCN1CCN(Cc2ccc(NC(=O)c3cc(NC(=O)C(=O)c4c[nH]c5ccccc45)cc(OC)c3)cc2C(F)(F)F)CC1,9.0*,-11.5,-1.8,22.2*
CN(Cc1cn(CC2CCCCC2)nn1)S(=O)(=O)c1ccccc1Br,-2.7,x,x,0.5
C[C@H](CO)N1C[C@H](C)[C@@H](CN(C)C(=O)NC2CCCCC2)Oc2c(NC(=O)Nc3ccc(C(F)(F)F)cc3)cccc2C1=O,-1.6,85.2*,-0.1,5.5
O=C1[C@H]2[C@@H](c3ccc(F)cc3)N3C(=O)N(c4ccccc4)C(=O)[C@@]3(Cc3ccc(Cl)cc3)[C@H]2C(=O)N1C1CCCCC1,-3.6,93.6*,3.4,6.2
O=c1c2ccccc2[nH]n1[C@@H](Cc1ccccc1)Cn1cc(-c2ccc(-c3ccccc3)cc2)nn1,7.3,x,x,13.3
Nc1nc(Nc2ccccc2)nc(NCc2ccccc2)c1[N+](=O)[O-],1.9,33.3,1.2,15.6
COC(=O)C1=C(C)N(C)C(=NCc2ccc3c(c2)OCO3)NC1c1ccc(F)cc1 (configuration not stated),-3.8,x,x,-1.9
